Measurements from ChEMBL document CHEMBL3804807, “Purine analogs as phosphatidylinositol 4-kinase IIIβ inhibitors” (Bioorg Med Chem Lett, 2016).
pEC50, pIC50: −log10 of the molar value.

Legend:
Homo sapiens [1] = organism: Homo sapiens; test: Inhibition of PI4K3 alpha (unknown origin) at 10 uM by ADP-Glo assay relative to control
Summary of the method: (§1)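 PI4K IIIα and PI4K IIIβ activity read by ADP-Glo assay. Each compound was tested at a single concentration of 10 μM, and residual enzyme activity was expressed relative to control.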

Coxsackievirus B3 = test: Antiviral activity against Human coxsackievirus B3; assay type: functional, organism-based; details: Enterovirus B
Homo sapiens [2] = organism: Homo sapiens; test: Inhibition of PI4K3 beta (unknown origin) assessed as residual activity at 10 uM by ADP-Glo assay relative to control; summary of the method: as §1
[3] = Cytotoxicity against human HeLa cells; assay type: cell-based
Hepatitis C virus = test: Antiviral activity against Hepatitis C virus subtype 1b; assay type: functional, organism-based, Hepacivirus hominis; details: genotype 1b
[4] = Inhibition of PI4K3 beta (unknown origin) by ADP-Glo assay; set-up: species or system Homo sapiens
Human rhinovirus sp. = test: Antiviral activity against Human rhinovirus; assay type: functional, organism-based

| Structure (SMILES) | inhibition (Homo sapiens [1]) [%] | pEC50 (Coxsackievirus B3) | Activity (Homo sapiens [2]) [%] | pEC50 (Hepatitis C virus) | pIC50 [4] | pEC50 (Human rhinovirus sp.) | CC50 [3] [µM] |
| --- | --- | --- | --- | --- | --- | --- | --- |
| COc1ccc(-n2c(CO)nc3c(NCCN4CCOCC4)nc(C)nc32)cc1OC | < 50 | < 4.30 | 62 | < 4.36 | – | – | > 50 |
| COc1ccc(-n2c(C)nc3c(NCCN4CCOCC4)nc(-c4ccc(F)cc4)nc32)cc1OC | < 50 | 4.57 | 66 | 5.36 | – | 5.47 | > 50 |
| COc1ccc(-n2c(C)nc3c(NCCN4CCOCC4)nc(-c4cccc(C(=O)N(C)C)c4)nc32)cc1OC | < 50 | 5.96 | 16 | 5.42 | 5.96 | 5.48 | > 50 |
| COc1ccc(-n2c(C)nc3c(NCCN4CCOCC4)nc(-c4ccc(O)cc4)nc32)cc1OC | < 50 | 5.74 | 18 | 5.89 | 5.63 | 5.52 | > 50 |
| COc1ccc(-n2c(C)nc3c(NCCN4CCOCC4)nc(-c4ccsc4)nc32)cc1OC | < 50 | – | 46 | 4.64 | – | < 4.30 | > 50 |
| COc1ccc(-n2c(C)nc3c(NCCN4CCOCC4)nc(-c4cccc(Cl)c4)nc32)cc1OC | < 50 | < 4.30 | 67 | 5.30 | – | 5.05 | > 50 |
| COc1ccc(-n2c(-c3ccc(OCc4ccccc4)cc3)nc3c(NCCN4CCOCC4)nc(C)nc32)cc1OC | < 50 | – | 112 | < 4.36 | – | 5.02 | 26 |
| COc1ccc(-n2nnc3c(NCCN4CCOCC4)nc(C)nc32)cc1OC | < 50 | 4.59 | 31 | 4.48 | – | – | > 50 |
| COc1ccc(-n2c(-c3ccsc3)nc3c(NCCN4CCOCC4)nc(C)nc32)cc1OC | < 50 | < 4.30 | 94 | < 4.36 | – | < 4.30 | > 50 |
| COc1ccc(-n2c(C)nc3c(NCCN4CCOCC4)nc(-c4ccc(C#N)cc4)nc32)cc1OC | < 50 | 5.00 | 97 | 5.41 | – | 5.52 | > 50 |
| COc1ccc(-n2c(C#Cc3ccccc3)nc3c(NCCN4CCOCC4)nc(C)nc32)cc1OC | < 50 | < 4.30 | 96 | 4.52 | – | < 4.30 | > 50 |
| COc1ccc(-n2c(C3CC=CCC3)nc3c(NCCN4CCOCC4)nc(C)nc32)cc1OC (stereo unspecified) | < 50 | < 4.30 | 75 | < 4.36 | – | < 4.30 | > 50 |
| COc1ccc(Cn2c(C)nc3c(NCCN4CCOCC4)nc(C)nc32)cc1OC | < 50 | < 4.30 | 126 | 4.37 | – | < 4.30 | > 50 |

The next lines start with results.

| inhibition (Homo sapiens [1]) [%] | pEC50 (Coxsackievirus B3) | Activity (Homo sapiens [2]) [%] | pEC50 (Hepatitis C virus) | pIC50 [4] | pEC50 (Human rhinovirus sp.) | Structure (SMILES) | CC50 [3] [µM] |
| --- | --- | --- | --- | --- | --- | --- | --- |
| < 50 | < 4.30 | 18 | 4.89 | 5.72 | 4.59 | C#Cc1nc(NCCN2CCOCC2)c2nc(C)n(-c3ccc(OC)c(OC)c3)c2n1 | > 50 |
| < 50 | 5.05 | 33 | 5.00 | – | 4.80 | COc1ccc(-n2c(C)nc3c(NCCN4CCOCC4)nc(I)nc32)cc1OC | > 50 |
| < 50 | 5.30 | 13 | 4.72 | 5.79 | 4.55 | COc1ccc(-n2c(C)nc3c(NCCN4CCOCC4)ncnc32)cc1OC | > 50 |
| < 50 | 4.72 | 25 | 4.40 | 5.84 | 4.31 | COc1ccc(-n2c(C)nc3c(NCCN4CCOCC4)nc(N)nc32)cc1OC | > 50 |
| < 50 | 4.40 | 38 | 4.70 | – | < 4.30 | COc1ccc(-n2c(I)nc3c(NCCN4CCOCC4)nc(C)nc32)cc1OC | > 50 |
| < 50 | < 4.30 | 15 | 5.22 | 5.52 | 4.80 | COc1nc(NCCN2CCOCC2)c2nc(C)n(-c3ccc(OC)c(OC)c3)c2n1 | > 50 |
